According to ChEMBL document CHEMBL3826891, “Cupriphilic compounds to aid in proteasome inhibition” (Bioorg Med Chem Lett, 2016):
Active and inactive are the calls of the source. No cut-off for these calls is given here.

Experiments:
[1] = target: T1, Proteasome Macropain subunit MB1 (Homo sapiens) (UniProt P28074); experiment: Inhibition of chymotrypsin like activity of 20S proteasome (unknown origin) using suc-leu-leu-val-tyr-AMC as substrate at 10 uM after 40 mins in presence of 1 uM copper by fluorescence assay
T1 sequence (whole entry): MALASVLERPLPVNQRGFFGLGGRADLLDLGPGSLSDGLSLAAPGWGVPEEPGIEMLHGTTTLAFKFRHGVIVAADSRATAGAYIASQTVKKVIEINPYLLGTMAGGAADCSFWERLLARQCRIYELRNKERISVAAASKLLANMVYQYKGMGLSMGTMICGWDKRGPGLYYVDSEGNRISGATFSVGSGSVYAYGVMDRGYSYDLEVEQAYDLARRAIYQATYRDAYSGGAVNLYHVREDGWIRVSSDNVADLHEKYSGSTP
Procedure, shortened: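 Compound in DMSO, final DMSO below 2%, at 10 µM. Premixed with 1 µM copper chloride in 50 mM Tris pH 7.6 for 40 min with gentle shaking to allow chelation. 20S proteasome and suc-Leu-Leu-Val-Tyr-AMC were then added and incubated 2 h at 37 °C. Substrate cleavage rate was read as fluorescence at 340 nm excitation and 460 nm emission.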

[2] = target: T1, Proteasome Macropain subunit MB1 (Homo sapiens); experiment: Inhibition of chymotrypsin like activity of 20S proteasome (unknown origin) using suc-leu-leu-val-tyr-AMC as substrate at 10 uM after 40 mins in presence of nickel by fluorescence assay
Procedure, shortened: (§1)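 To test metal selectivity, the chloride of nickel, calcium, iron or zinc replaced copper and was premixed with compound for 40 min with shaking in 50 mM Tris pH 7.6. 20S proteasome and suc-LLVY-AMC were then added and incubated 2 h at 37 °C. Cleavage was read by fluorescence at 340 nm excitation and 460 nm emission.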

[3] = target: T1, Proteasome Macropain subunit MB1 (Homo sapiens); experiment: Inhibition of chymotrypsin like activity of 20S proteasome (unknown origin) using suc-leu-leu-val-tyr-AMC as substrate at 10 uM after 40 mins in presence of calcium by fluorescence assay; procedure, shortened: as §1
[4] = target: T1, Proteasome Macropain subunit MB1 (Homo sapiens); experiment: Inhibition of chymotrypsin like activity of 20S proteasome (unknown origin) using suc-leu-leu-val-tyr-AMC as substrate at 10 uM after 40 mins in presence of iron by fluorescence assay; procedure, shortened: as §1
[5] = target: T1, Proteasome Macropain subunit MB1 (Homo sapiens); experiment: Inhibition of chymotrypsin like activity of 20S proteasome (unknown origin) using suc-leu-leu-val-tyr-AMC as substrate at 10 uM after 40 mins in presence of copper by fluorescence assay
[6] = target: T2, Proteasome Macropain subunit MB1 (Homo sapiens, UniProt P28074); experiment: Inhibition of chymotrypsin like activity of 20S proteasome (unknown origin) using suc-leu-leu-val-tyr-AMC as substrate after 40 mins in presence of 100 nM copper by fluorescence assay
T2 sequence (P28074 whole entry): T1 sequence (whole entry)
Procedure, shortened: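 Dose-response format in which compound concentration was varied with copper chloride fixed at 100 nM. Compound and copper were pre-equilibrated 40 min with gentle shaking in 50 mM Tris pH 7.6, final DMSO below 2%. 20S proteasome and suc-LLVY-AMC were added and run 2 h at 37 °C. AMC fluorescence was read at 340/460 nm, and IC50 was taken from the curve.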

Structure (SMILES) | inhibition [1] [%] | inhibition [2] | inhibition [3] | inhibition [4] | inhibition [5] | IC50 [6] [µM]
O=c1oc2c(cc1O)oc(=O)c1cc(O)c(O)c(O)c12 | > 80 | Active | Active | Active | Active | –
O=C1c2c(O)cc(O)cc2OCC1c1ccc(O)cc1 (stereo unspecified) | > 80 | Active | Active | Active | Active | –
OCc1cc(O)c(CO)nn1 | > 80 | Active | Active | Active | Active | –
O=C(O)c1ccc(O)c(O)c1 | > 80 | Active | Active | Active | Active | –
O=C1COc2c1ccc(O)c2O | > 80 | Active | Active | Active | Active | 3
NC(=O)SCC(=O)Nc1ccccc1C(=O)O | > 80 | Active | Active | Active | Active | –
CCN(CC)C(=S)SSC(=S)N(CC)CC | 92 | Active | Active | Active | Active | –
